From PubChem BioAssay AID588762 (The Scripps Research Institute Molecular Screening Center, 2011)
Calls of active or inactive are those of the source.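 Rule for the calls: active = fitted IC50 at or below 10 µM in the dose response luciferase test; inactive = IC50 weaker than 10 µM.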

Target: Epstein-Barr virus nuclear antigen 1 (EBNA-1), Human herpesvirus 4
Test: EBNA-1 inhibitors in cellular reporter, late-stage follow-up, cell-based, luciferase, dose response, assay provider data (AID 588762)
Details: 293T Qp-promoter luciferase reporter, EBNA-1 repression
Procedure, shortened: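 Control set: cells co-transfected with empty vector instead of EBNA-1 plasmid; System: human 293T cells transiently co-transfected with Qp-promoter luciferase reporter, Flag-tagged EBNA-1; Schedule: 48 h cell incubation at 37 °C, 5% CO2 after plating; Read-out: concentration giving half-maximal luminescence stimulation, four-parameter sigmoidal fit; Signal: Steady-Glo luciferase luminescence.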

SMILES | IC50
Cc1cc(C(=O)CSc2nnnn2-c2ccccc2)c(C)n1Cc1cccs1 | > 148 µM (inactive)
Cc1cc(C(=O)CSc2nnnn2C)c(C)n1CC1CCCO1 (centres undefined) | > 148 µM (inactive)
Cc1cc(C(=O)CSc2nnnn2-c2ccccc2)c(C)n1C | inactive
Cc1ccccc1-n1nnnc1SCC(=O)c1cc(C)n(CC2CCCO2)c1C (centres undefined) | > 148 µM (inactive)
COCCn1c(C)cc(C(=O)CSc2nnnn2-c2ccccc2)c1C | > 148 µM (inactive)
Cc1cc(C(=O)CSc2nnnn2-c2ccc(Cl)cc2)c(C)n1CC1CCCO1 (centres undefined) | > 148 µM (inactive)
Cc1cc(C(=O)CSc2nnnn2-c2cccc(F)c2)c(C)n1CC1CCCO1 (centres undefined) | > 148 µM (inactive)
CCn1c(C)cc(C(=O)CSc2nnnn2-c2ccccc2)c1C | > 148 µM (inactive)
Cc1cccc(-n2nnnc2SCC(=O)c2cc(C)n(CC3CCCO3)c2C)c1 (centres undefined) | > 148 µM (inactive)
O=C(CSc1nnnn1-c1ccccc1)c1ccn(CC2CCCO2)c1 (centres undefined) | > 148 µM (inactive)
COc1ccc(-n2nnnc2SCC(=O)c2cc(C)n(CC3CCCO3)c2C)cc1 (centres undefined) | > 16.4 µM (inactive)
Cc1cc(C(=O)CSc2nnnn2C2CC2)c(C)n1CC1CCCO1 (centres undefined) | inactive

More lines, now with the values ahead:

IC50 | SMILES
> 148 µM (inactive) | Cc1ccc(C(=O)Nc2nc3cc(F)ccc3s2)cc1C
> 148 µM (inactive) | COc1ccc2nc(NC(=O)c3ccc(C)c(C)c3)sc2c1
inactive | COc1cccc(C(=O)Nc2nc3ccc(S(C)(=O)=O)cc3s2)c1
> 148 µM (inactive) | CS(=O)(=O)c1ccc2nc(NC(=O)c3ccccc3Cl)sc2c1
> 148 µM (inactive) | CS(=O)(=O)c1ccc2nc(NC(=O)c3ccccc3F)sc2c1
inactive | COc1ccc(C(=O)Nc2nc3ccc(S(C)(=O)=O)cc3s2)cc1
> 148 µM (inactive) | Cc1ccccc1C(=O)Nc1nc2ccc(S(C)(=O)=O)cc2s1
> 148 µM (inactive) | CS(=O)(=O)c1ccc2nc(NC(=O)c3cccc(F)c3)sc2c1
inactive | Cc1cccc(C(=O)Nc2nc3ccc(S(C)(=O)=O)cc3s2)c1
> 148 µM (inactive) | Cc1ccc(C(=O)Nc2nc3ccc(S(C)(=O)=O)cc3s2)cc1
> 148 µM (inactive) | COc1cccc2sc(NC(=O)c3ccc(C)c(C)c3)nc12
> 148 µM (inactive) | CS(=O)(=O)c1ccc2nc(NC(=O)c3cccc(Cl)c3)sc2c1
> 148 µM (inactive) | COc1ccc2sc(NC(=O)c3ccc(C)c(C)c3)nc2c1
inactive | CS(=O)(=O)c1ccc2nc(NC(=O)c3ccc(Cl)cc3)sc2c1
> 148 µM (inactive) | Cc1ccc(C(=O)Nc2nc3cc(Br)ccc3s2)cc1C
> 148 µM (inactive) | COc1ccccc1C(=O)Nc1nc2ccc(S(C)(=O)=O)cc2s1
> 148 µM (inactive) | Cc1ccc(C(=O)Nc2nc3ccc(Br)cc3s2)cc1C
